Laboratory results taken from publication PMC4186986 (Acta Pharmacologica Sinica, 2014).

How the values were obtained:
Type in all cases: cell-based
MDA-MB-231 cells = test: MTT anti-proliferation assay, MDA-MB-231; conditions: Homo sapiens, MDA-MB-231, 48 h, read-out: MDA-MB-231 inhibition (%)
In short: (§1)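 MCF-7 or MDA-MB-231 cells seeded at 10^5 cells/mL in phenol red-free DMEM/F12 with 10% charcoal-stripped FBS. Exposed to test compound at 0.01–100 μmol/L for 48 h (37 °C, 5% CO2), then MTT (5 mg/mL stock) for 4 h. Formazan dissolved in DMSO; absorbance read at 570 nm. Inhibition taken relative to DMSO-treated cells set as 100% viability; single-point values at 100 μmol/L final.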

MCF-7 cells = test: MTT anti-proliferation assay, MCF-7; conditions: Homo sapiens, MCF7, 48 h, read-out: MCF-7 inhibition (%)
In short: as §1

[1] = test system: cyclin A, cyclin E, CDK2 in MDA-MB-231 cells; test: Western blot of cell cycle regulatory proteins; conditions: MDA-MB-231, 48 h; compounds together with 1 nmol/L E2
In short: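 MDA-MB-231 cells in DMEM/F12 with 10% charcoal-stripped FBS, seeded at 2×10^5 cells/well, treated 48 h with 1 nmol/L E2 plus test compound at several concentrations. Run on 12% SDS-PAGE, transferred to PVDF, probed overnight at 4 °C for cyclin A, cyclin E and CDK2, with ECL detection. GAPDH served as loading control; three independent experiments.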

Compound: CC/C(=C(\c1ccccc1)c1ccc(OCCN(C)C)cc1)c1ccccc1 [Tamoxifen]
- inhibition at 100 µM (MDA-MB-231 cells): 80.5%
- inhibition at 100 µM (MCF-7 cells): 93.3%

Compound: C[C@]12CC[C@@H]3c4ccc(O)cc4CC[C@H]3[C@@H]1CC[C@@H]2O [Estradiol, 17β-estrodial]
- expression level of CDK2 [1]: increased the expression
- expression level of cyclin A [1]: increased the expression
- expression level of cyclin E [1]: increased the expression
